Most compounds without a hit are left out; they make up all but 1.6% or so of the library.
UHRF1 binding: human UHRF1 methylated DNA binding inhibitors; Q96T88; UHRF1 binding to methylated oligo, TR-FRET; inhibition, % at 4.4 µM; hit rate 0.75% among 370,000; in the data active means inhibition above about 21%;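 further: UHRF1 SRA domain binding a hemimethylated CpG hairpin DNA probe; 0% = median of test compound wells and 100% = reference inhibitor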
Target sequence (Q96T88 whole entry, looked up, the tested form may be a part): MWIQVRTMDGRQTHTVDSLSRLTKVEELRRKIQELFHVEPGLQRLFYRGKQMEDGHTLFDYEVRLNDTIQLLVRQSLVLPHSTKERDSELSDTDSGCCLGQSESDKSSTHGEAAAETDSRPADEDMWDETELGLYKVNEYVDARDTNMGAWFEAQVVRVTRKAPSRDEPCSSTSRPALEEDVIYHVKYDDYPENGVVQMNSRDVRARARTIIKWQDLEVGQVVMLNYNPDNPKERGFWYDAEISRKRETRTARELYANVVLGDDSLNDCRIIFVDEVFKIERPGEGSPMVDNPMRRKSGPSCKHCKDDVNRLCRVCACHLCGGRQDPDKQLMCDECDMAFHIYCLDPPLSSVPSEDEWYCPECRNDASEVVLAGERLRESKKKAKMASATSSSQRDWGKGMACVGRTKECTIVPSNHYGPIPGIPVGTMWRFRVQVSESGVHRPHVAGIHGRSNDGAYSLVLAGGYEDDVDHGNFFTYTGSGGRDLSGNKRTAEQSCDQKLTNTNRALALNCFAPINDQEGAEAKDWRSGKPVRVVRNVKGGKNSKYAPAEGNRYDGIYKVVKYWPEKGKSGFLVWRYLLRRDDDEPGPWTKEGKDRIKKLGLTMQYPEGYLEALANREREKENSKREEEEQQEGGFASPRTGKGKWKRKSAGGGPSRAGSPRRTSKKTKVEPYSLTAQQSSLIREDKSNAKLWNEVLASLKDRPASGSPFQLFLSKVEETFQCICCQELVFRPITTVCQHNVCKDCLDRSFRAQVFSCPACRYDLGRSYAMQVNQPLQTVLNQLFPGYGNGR
LEDGF integ inh: blocks HIV-1 LEDGF/p75-dependent DNA integration; hit rate 0.64% among 370,000; TR-FRET IN-LEDGF/p75 DNA integration, Eu/Cy5; inhibition, % at 3.7 µM;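 active means inhibition above the screen-wide mean plus 3 SD, cut at about 13% in these data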;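 further: signal is the Cy5 over europium emission ratio at 671 and 618 nm; 0% = plate median of compound wells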
TDP2 absorb: TDP2 (human) inhibition, absorbance primary screen; AID 720702; O95551; inhibition, % at 12.8 µM; hit rate 0.34% among 370,000; recombinant TDP2, T5PNP hydrolysis, p-nitrophenol absorbance 415 nm;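 active means inhibition above the mean of all tested compounds plus 3 SD, set per campaign, cut at about 25% in these data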;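 further: 0% = DMSO with enzyme and 100% = buffer with substrate but no TDP2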
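test system = human TDP2 enzyme | input = TDP2 enzyme at 120 nM final | medium = 50 mM Tris-HCl pH 7.5 with Mg2+, KCl, DTT, BSA | also added = T5PNP substrate, 5 mM | times = 2 h at 37 °C | technique = epi absorbance | benchmarks = high control without enzyme, low control DMSO plus TDP2 | replication = each compound tested once, singlicate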
MBD2 inh: inhibitors of human MBD2 binding to methylated oligonucleotide | Q9UBB5 | TR-FRET | inhibition, % at 4.4 µM | hit rate 0.31% among 370,000; in the data active means inhibition above about 13%
IN multimer up: HIV-1 integrase multimerization activation, counter-screen; AID 1053131; hit rate 17% among 2,000; activation, % at 7.7 µM; TR-FRET HIV-1 integrase multimerization, biochemical; shares compounds with LEDGF integ inh; in the data active means activation above about 8.9%
TRFRET interf: TR-FRET optical interference, LEDGF/p75 integration counter-screen; shares compounds with LEDGF integ inh; 2,000 tested, under 10 active; inhibition, % at 7.7 µM; TR-FRET optical interference counterscreen, HIV-1 IN multimerization; AID 1053135;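 active means inhibition above the mean over all tested compounds plus 3 SD, which no compound reached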;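 further: 0% = integrase with antibodies and DMSO and 100% = antibodies without integrase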
LEDGF integ conf: confirmation of HIV-1 LEDGF/p75-dependent integration inhibitors | shares compounds with LEDGF integ inh | TR-FRET LEDGF/p75-dependent HIV-1 integration, biochemical | inhibition, % at 3.7 µM | hit rate 36% among 2,000 | AID 1053136; in the data active means inhibition above about 14%
* marks the source's active call; other numbers are inactive results; x = no result given.

SMILES | UHRF1 binding | LEDGF integ inh | TDP2 absorb | MBD2 inh | IN multimer up | TRFRET interf | LEDGF integ conf
O=C(O)c1ccc(/C=N/Nc2ccc(Cl)nn2)cc1 | 1 | 21* | -4 | 3 | 1 | -5 | 1
O=C(NN=C1CCN(Cc2ccccc2)CC1)c1ccccc1 | 1 | -9 | 0 | 3 | x | x | x
Oc1ccc(N=Nc2ccccc2-c2nn[nH]n2)c(O)c1 | -4 | 19* | 17 | -5 | 18* | -64 | 9
CC(=O)N1Cc2cc(C(=O)NCC(F)(F)F)nc(-c3cccc(-c4cccnc4)c3)c2[C@H]1CCO | -1 | 4 | 6 | -1 | x | x | x
CCCCC(=O)Nc1ccc2c(c1)nc(CCN1CCN(C)CC1)n2C | 1 | 82* | -9 | -8 | 2 | -9 | 3
COC(=O)Cc1ccc(NC(=S)Nc2ccc(N3CCOCC3)cc2)cc1 | -1 | 14* | 15 | -1 | 1 | -6 | -3
COc1ccc(C(=O)NC(=S)N(Cc2ccccc2)Cc2ccccc2)cc1 | -4 | 15* | 8 | -2 | 1 | -5 | 9
CC1(C)CC(N=C2C([N+](=O)[O-])=CC=C3C2=NC2(CCCCC2)N3O)CC(C)(C)N1 | -16 | 26* | 12 | -17 | 6 | -29 | 3
O=Cc1cc(N=Nc2ccccc2Cl)ccc1O | -3 | 17* | 6 | 2 | -3 | 13 | 49*
O=C(COC(=O)Cc1ccsc1)NCc1ccccc1 | 1 | 30* | 1 | 3 | 2 | -8 | -1
O=C(Nc1nccs1)c1ccc(S(=O)(=O)N2CCCCC2)cc1 | 2 | 15* | -2 | 2 | 0 | -1 | 2
COC(=O)[C@]12C[C@H](CC(=O)N3CCOCC3)C(=O)N(CCC3=CCCCC3)C1=C[C@H](COCc1ccccc1)O[C@@H]2C | 1 | 1 | 0 | -6 | x | x | x
C=CCn1c(SCC(=O)O)nc2sc(CC)cc2c1=O | 0 | 3 | 4 | -5 | x | x | x
CC(C)=CCC[C@](C)(O)C1CC[C@]2(C)C1[C@H](O)CC1[C@@]3(C)CC[C@H](O[C@@H]4O[C@H](CO)[C@@H](O)[C@H](O)[C@H]4O[C@@H]4O[C@H](CO)[C@@H](O)[C@H](O)[C@H]4O)C(C)(C)C3CC[C@]12C (some centres not stated) | 3 | 2 | -1 | -3 | x | x | x
N#Cc1c(NC(=O)CSc2ncnc3sccc23)oc(-c2ccco2)c1-c1ccco1 | 17 | 27* | 6 | 12 | 14* | -48 | 58*
C=CCn1c(NC(=O)c2ccccc2)nc2ccccc21 | 72* | 15* | 10 | 4 | -4 | 19 | 14*
COC(=O)C1CN(Cc2cn(CCOC(C)=O)nn2)CCS(=O)(=O)N1Cc1ccc(Cl)cc1 (configuration not stated) | 15 | -2 | -7 | 9 | x | x | x
COc1cc(C(C(=O)NCC2CCCO2)N(C(=O)Cn2nnc3ccccc32)c2ccc(OC)c(OC)c2)ccc1O (configuration not stated) | -1 | 42* | 9 | 9 | 1 | -5 | 3
O=c1cc(C(F)(F)F)nc(-n2[nH]c3c(c2=O)CCCC3)[nH]1 | 1 | 17* | -6 | 2 | 3 | -10 | -11
O=C(Nc1ccccc1N1CCOCC1)c1ccc(F)c(S(=O)(=O)N2CCOCC2)c1 | -2 | 2 | -2 | -3 | x | x | x
Cc1ccc(/C=C2\SC(=S)N(C3CCS(=O)(=O)C3)C2=O)cc1 (configuration not stated) | 5 | -5 | -16 | 8 | x | x | x
CC(=O)Nc1ccc(-c2nc3ccccc3c(=O)o2)cc1 | -1 | -1 | -1 | -3 | x | x | x
CCC(C)CNC(=O)c1oc(=O)c2ccccc2c1-c1ccc(C)cc1 (configuration not stated) | 2 | 0 | 8 | 2 | x | x | x
CN(C)S(=O)(=O)N1CCN(C(=O)N(c2ccccc2)c2ccccc2)CC1 | 3 | 71* | 0 | 3 | 0 | 1 | 0

Source: PubChem BioAssay
